For data set [1], the system named is hepatitis B virus (HBV). Particulars: HepAD38 cells, 1–10 μM; cited from earlier work.
The subject of a further data set is HepAD38 cells. The data set can be described thus: Cytotoxicity in HepAD38 cells. To be noted: read-out: Cytotoxicity CC50, MTS assay, 0 to 100 μM. The format is cell-based. A general note: Tetrazolium dyes change colour on reduction, which living cells bring about.
For data set [2], the system named is hepatitis B virus (HBV). The data set can be described thus: Reduction of intracellular HBV rcDNA in HepAD38 cells. The format is cell-based. To be noted: qPCR, relative to 0.5% DMSO vehicle.
For data set [3], the system named is hepatitis B virus (HBV). The data set can be described thus: Inhibition of HBsAg secretion in HBV-replicating HepAD38 cells. The format is cell-based. Particulars: for Inhibition of HBsAg secretion (in words): 5 μM, relative to vehicle 0.5% DMSO. The essentials: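 HepAD38 cells carry an integrated HBV genome under a tetracycline-regulated promoter, […]. Cells were treated with test compound. HBsAg secreted into the culture supernatant was quantified by ELISA. Selectivity index was taken as CC50/IC50.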

The nature of data set [4]: Cytotoxicity in HepAD38 cells. The format is cell-based. To be noted: human, Cytotoxicity CC50, HepAD38 cells, MTS assay, 0 to 100 μM.

For `C[C@@]1(CO)[C@H](O)CC[C@@]2(C)[C@H]1CC[C@H]1C[C@@H]3C[C@@]12CC[C@]3(O)CO` [aphidicolin], the “Effect on cccDNA levels (in words)” value in the data set with hepatitis B virus (HBV) [1] is “effectively reduces cccDNA levels in a dose-dependent manner”.
With `CC[C@]12C=CCN3CC[C@]4(C(=C(C(=O)OC)C1)Nc1ccccc14)[C@@H]32` [compound 6, tabersonine], the CC50 (commonly the concentration at which the toxic effect on the cells reaches its halfway point) with HepAD38 cells was determined as 41.8 ± 3.1 µM. Also, the “rcDNA inhibition [%]: compound (5 μM)” value in the data set with hepatitis B virus (HBV) [2] was “minimal or no effect”. In the data set with hepatitis B virus (HBV) [3] (HepAD38 cells), the “Inhibition of HBsAg secretion (in words)” value is “only modest inhibitory activity”. Further, the “Selectivity index: CC50/IC50” value in the data set on hepatitis B virus (HBV) [3] (HepAD38 cells, CC50 (MTS) / HBsAg IC50) is 2.86. Also, the IC50 – broadly, the concentration that inhibits the measured activity by half – with hepatitis B virus (HBV) [3] (Hepatitis B virus, HePAD38, read-out: HBsAg IC50) came to 14.6 ± 4.1 µM.
As for `CCOC(=O)C1=C[C@]2(CC)CCCN3CCc4c(n1c1ccccc41)[C@@H]32` [compound 8, vinpocetine], in data set [4], the CC50 at 14 days is > 100 µM. For the same molecule, the “rcDNA inhibition [%]: compound (5 μM)” value in the data set on hepatitis B virus (HBV) [2] is “minimal or no effect”. The “Inhibition of HBsAg secretion (in words)” value with hepatitis B virus (HBV) [3] (HepAD38 cells) is listed as “negligible inhibitory effects”.

The values are drawn from publication PMC12560046 (RSC Chemical Biology, 2025).
